Measurements: ChEMBL document CHEMBL1145545, “Discovery of a novel A2B adenosine receptor antagonist as a clinical candidate for chronic inflammatory airway diseases” (J Med Chem, 2008)

Assays:
Homo sapiens [1] = organism: Homo sapiens; assay: Selectivity for human recombinant adenosine A2B receptor over human recombinant adenosine A1 receptor
Adenosine receptor A2b = molecular target: T1, Adenosine receptor A2b (Homo sapiens, UniProt P29275); assay: Displacement of [3H]ZM-241385 from human recombinant adenosine A2B receptor expressed in HEK293 cells; format: cell-based
T1 sequence (P29275 whole entry): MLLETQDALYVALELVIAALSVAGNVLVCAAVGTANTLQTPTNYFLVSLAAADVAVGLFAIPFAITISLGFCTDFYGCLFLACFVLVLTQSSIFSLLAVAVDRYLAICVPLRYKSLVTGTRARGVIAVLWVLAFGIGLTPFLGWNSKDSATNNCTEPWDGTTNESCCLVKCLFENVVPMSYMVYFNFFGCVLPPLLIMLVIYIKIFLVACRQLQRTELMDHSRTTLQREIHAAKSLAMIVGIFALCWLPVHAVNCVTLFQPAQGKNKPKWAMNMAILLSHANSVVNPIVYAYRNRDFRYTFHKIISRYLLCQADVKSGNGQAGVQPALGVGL
Outline: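 Membranes from HEK293 cells stably expressing human A2B receptor; competition with 10 nM radioligand, 50 µg membrane protein, in 50 mM Tris/1 mM EDTA with 1 U/mL adenosine deaminase, 25 °C for 90 min with gentle agitation; filtration, four ice-cold Tris/MgCl2 washes. Nonspecific binding defined with 10 µM unlabelled ligand; Ki calculated.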

Adenosine receptor A1 = molecular target: T2, Adenosine receptor A1 (Homo sapiens, UniProt P30542); assay: Displacement of [3H]CPX from human recombinant adenosine A1 receptor expressed in CHO cells; format: cell-based
T2 sequence (P30542 whole entry): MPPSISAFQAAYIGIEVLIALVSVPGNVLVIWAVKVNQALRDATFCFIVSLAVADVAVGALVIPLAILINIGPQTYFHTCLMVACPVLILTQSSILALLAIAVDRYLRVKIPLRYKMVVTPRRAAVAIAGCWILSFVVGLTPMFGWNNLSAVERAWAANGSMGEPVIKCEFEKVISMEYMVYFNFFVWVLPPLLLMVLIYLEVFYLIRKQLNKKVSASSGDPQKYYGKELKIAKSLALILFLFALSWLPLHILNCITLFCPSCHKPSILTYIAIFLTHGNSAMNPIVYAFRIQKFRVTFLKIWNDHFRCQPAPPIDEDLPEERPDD
Outline: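 CHO cell membranes stably expressing human A1 receptor; 0.5 nM [3H]CPX competed with test compound in 50 mM Tris/1 mM EDTA plus 1 U/mL adenosine deaminase, 25 °C, 90 min, gentle agitation; filtration and four ice-cold Tris/MgCl2 washes. Nonspecific binding defined with 1 µM CPX; Ki values derived.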

Adenosine receptor A2a = Adenosine receptor A2a (Homo sapiens, UniProt P29274); assay: Displacement of [3H]ZM-241385 from human recombinant adenosine A2A receptor expressed in HEK293 cells; format: cell-based
Sequence of Adenosine receptor A2a (P29274 whole entry): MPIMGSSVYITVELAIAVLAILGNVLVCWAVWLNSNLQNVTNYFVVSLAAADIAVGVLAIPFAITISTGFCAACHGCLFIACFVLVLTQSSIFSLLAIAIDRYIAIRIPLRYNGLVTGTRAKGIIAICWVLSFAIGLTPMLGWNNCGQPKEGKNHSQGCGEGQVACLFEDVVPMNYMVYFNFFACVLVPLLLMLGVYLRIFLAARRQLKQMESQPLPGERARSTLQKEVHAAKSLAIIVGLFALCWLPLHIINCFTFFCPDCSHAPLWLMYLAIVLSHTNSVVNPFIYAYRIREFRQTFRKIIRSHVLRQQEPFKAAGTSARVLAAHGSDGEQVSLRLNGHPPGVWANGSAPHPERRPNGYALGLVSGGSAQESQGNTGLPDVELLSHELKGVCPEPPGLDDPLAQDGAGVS
Outline: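 Membranes from HEK293 cells stably expressing human A2A receptor; 2 nM radioligand competed in 50 mM Tris/1 mM EDTA with 1 U/mL adenosine deaminase for 90 min at 25 °C with agitation; filtration, four ice-cold Tris/MgCl2 washes. Nonspecific binding defined with 1 µM unlabelled ligand; Ki computed.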

Adenosine receptor A3 = molecular target: T3, Adenosine receptor A3 (Homo sapiens, UniProt P0DMS8); assay: Displacement of [125I]ABMECA from human recombinant adenosine A3 receptor expressed in CHO cells; format: cell-based
T3 sequence (P0DMS8 whole entry): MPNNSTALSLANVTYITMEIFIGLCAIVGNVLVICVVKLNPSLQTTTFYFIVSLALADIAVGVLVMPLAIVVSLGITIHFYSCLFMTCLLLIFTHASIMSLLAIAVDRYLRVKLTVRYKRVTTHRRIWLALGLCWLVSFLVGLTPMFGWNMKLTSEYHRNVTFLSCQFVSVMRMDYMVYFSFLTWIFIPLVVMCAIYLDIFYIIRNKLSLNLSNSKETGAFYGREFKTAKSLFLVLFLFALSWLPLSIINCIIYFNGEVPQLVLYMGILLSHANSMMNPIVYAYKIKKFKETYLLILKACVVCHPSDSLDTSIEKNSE
Outline: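 Human A3 receptor stably expressed in CHO cells; membranes incubated with 0.1 nM 125I-AB-MECA and test compound in 50 mM Tris, 1 mM EDTA, 10 mM MgCl2 plus 1 U/mL adenosine deaminase, 25 °C, 90 min; filtration, four ice-cold washes. Nonspecific binding defined with 1 µM IB-MECA; Ki determined.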

Homo sapiens [2] = organism: Homo sapiens; assay: Selectivity for human recombinant adenosine A2B receptor over human recombinant adenosine A2A receptor
Homo sapiens [3] = organism: Homo sapiens; assay: Selectivity for human recombinant adenosine A2B receptor over human recombinant adenosine A3 receptor
[4] = molecular target: T4, Adenosine receptor A2b (Mus musculus) (UniProt Q60614); assay: Antagonist activity at mouse adenosine A2B receptor expressed in NIH3T3 cells assessed as inhibition of NECA-induced cAMP accumulation; format: functional, cell-based
T4 sequence (whole entry): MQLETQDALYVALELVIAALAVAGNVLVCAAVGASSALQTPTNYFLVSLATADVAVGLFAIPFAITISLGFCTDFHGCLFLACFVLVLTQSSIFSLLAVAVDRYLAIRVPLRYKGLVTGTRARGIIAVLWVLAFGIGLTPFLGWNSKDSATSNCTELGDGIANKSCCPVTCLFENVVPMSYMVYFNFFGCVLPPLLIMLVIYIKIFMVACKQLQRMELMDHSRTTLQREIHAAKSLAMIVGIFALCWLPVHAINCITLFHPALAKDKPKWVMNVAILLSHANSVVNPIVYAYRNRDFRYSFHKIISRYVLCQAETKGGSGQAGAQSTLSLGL
Outline: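 Mouse NIH/3T3 cells stimulated with NECA (1 nM to 100 µM) without or with increasing antagonist concentrations; cAMP accumulation measured. KB obtained by Schild analysis; mean ± SEM of three experiments in duplicate.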

[5] = Cmax in Sprague-Dawley rat at 2 mg/kg, po; format: ADME, organism-based; design: dose 2 mg/kg, route oral; settings: in vivo
[6] = Half life in Sprague-Dawley rat at 2 mg/kg, po; format: ADME, organism-based; design: dose 2 mg/kg, route oral; settings: in vivo
[7] = Plasma concentration in Sprague-Dawley rat at 2 mg/kg, po after 4 hrs; format: ADME, organism-based; design: dose 2 mg/kg, route oral
[8] = Plasma concentration in Sprague-Dawley rat at 2 mg/kg, po after 6 hrs; format: ADME, organism-based; design: dose 2 mg/kg, route oral
[9] = AUC (0 to tlast) in Sprague-Dawley rat at 2 mg/kg, po; format: ADME, organism-based; design: dose 2 mg/kg, route oral; settings: plasma
[10] = Tmax in Sprague-Dawley rat at 2 mg/kg, po; format: ADME, organism-based; design: dose 2 mg/kg, route oral; settings: in vivo

Structure (SMILES)	Ratio Ki (Homo sapiens [1])	Ki (Adenosine receptor A2b) [nM]	Ki (Adenosine receptor A1) [nM]	Ki (Adenosine receptor A2a) [nM]	Ki (Adenosine receptor A3) [nM]	Ratio Ki (Homo sapiens [2])	Ratio Ki (Homo sapiens [3])	Kb [4] [nM]	Cmax [5] [ng/mL]	half-life [6] [h]	concentration at 4 h [7] [ng/mL]	concentration at 6 h [8] [ng/mL]	AUC(0-t) [9] [ng·h/mL]	Tmax [10] [h]
CCCn1c(=O)c2[nH]c(-c3cnn(Cc4cccc(C(F)(F)F)c4)c3)nc2n(CC)c1=O [GS 6201]	88	22	1940	3280	1070	149	48	2	1110	4.25	–	–	–	–
CCCn1c(=O)c2[nH]c(-c3cnn(Cc4noc(-c5ccc(C(F)(F)F)cc5)n4)c3)nc2n(CC)c1=O	> 250	24	> 6000	> 5000	> 9000	> 208	> 375	–	34.6	–	7.75	17.3	65.6	6
CCCn1c(=O)c2[nH]c(-c3cnn(Cc4nc(-c5ccc(Cl)cc5)no4)c3)nc2n(CC)c1=O	56	16	910	3780	413	236	25	–	–	–	–	–	–	–
Cn1c(=O)n(CC2CC2)c(=O)c2[nH]c(-c3cnn(Cc4cccc(C(F)(F)F)c4)c3)nc21	8	21	167	312	160	15	7	–	–	–	–	–	–	–
CC(C)Cn1c(=O)c2[nH]c(-c3cnn(Cc4ccccc4)c3)nc2n(C)c1=O	16	21	347	408	204	19	9	–	–	–	–	–	–	–
CCCn1c(=O)c2[nH]c(-c3cnn(Cc4ccc(C(F)(F)F)nc4)c3)nc2n(CC)c1=O	139	18	2500	2250	440	125	24	–	671	9.7	–	–	–	–
CCCn1c(=O)c2[nH]c(-c3cnn(Cc4cc(-c5ccc(C(F)(F)F)cc5)on4)c3)nc2n(CC)c1=O	87	25	2190	2370	3810	94	152	–	–	–	–	–	–	–

The next compounds have a lower Ki (Adenosine receptor A2b) than those just listed; values first:

Ratio Ki (Homo sapiens [1])	Ki (Adenosine receptor A2b) [nM]	Ki (Adenosine receptor A1) [nM]	Ki (Adenosine receptor A2a) [nM]	Ki (Adenosine receptor A3) [nM]	Ratio Ki (Homo sapiens [2])	Ratio Ki (Homo sapiens [3])	Kb [4] [nM]	Cmax [5] [ng/mL]	half-life [6] [h]	concentration at 4 h [7] [ng/mL]	concentration at 6 h [8] [ng/mL]	AUC(0-t) [9] [ng·h/mL]	Tmax [10] [h]	Structure (SMILES)
31	14	441	450	408	32	29	–	–	–	–	–	–	–	CCCn1c(=O)c2[nH]c(-c3cnn(Cc4cccc(C(F)(F)F)c4)c3)nc2n(C)c1=O
14	11	154	149	91	13	8	–	–	–	–	–	–	–	Cn1c(=O)n(CC2CC2)c(=O)c2[nH]c(-c3cnn(Cc4ccccc4)c3)nc21
38	11	427	481	453	43	41	–	–	–	–	–	–	–	CCCCn1c(=O)c2[nH]c(-c3cnn(Cc4cccc(C(F)(F)F)c4)c3)nc2n(C)c1=O
58	6	350	231	282	38	47	–	–	–	–	–	–	–	CCn1c(=O)c2[nH]c(-c3cnn(Cc4cccc(F)c4)c3)nc2n(C)c1=O
